Laboratory results published in ChEMBL document CHEMBL4024768, “Discovery and Optimization of Thiazolidinyl and Pyrrolidinyl Derivatives as Inhaled PDE4 Inhibitors for Respiratory Diseases” (J Med Chem, 2017).
pIC50: −log10 of the molar value. Active and inactive are the calls of the source. No cut-off for these calls is given here.

Assays:
[1] = Drug metabolism in human hepatocytes assessed as (S)-1-(3-(dimethylcarbamoyl)phenylsulfonyl)pyrrolidine-2-carboxylic acid metabolite formation at 10 uM after 60 mins by LC-MS/MS analysis; type: ADME, cell-based, Hepatocyte; details: 1 h
In short: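 Pooled mixed-sex cryopreserved human hepatocytes (1 million cells/mL) in Leibovitz L-15 at 37 °C, compound at 10 μM in duplicate. Sampled at 0 and 60 min. Protein-free supernatant evaporated under nitrogen, reconstituted in mobile phase and analysed by LC−MS/MS. Cell-free medium incubation for 60 min as control.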

Lung [2] = test: Cmax in Sprague-Dawley rat lung at 1 umol/kg, it administered as micronized powder measured up to 24 hrs post dose by electrospray LC-MS analysis; type: ADME, tissue-based; set-up: dose 1 umol/kg; details: in vivo, inhaled_or_intranasal
In short: (§1)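 Sprague-Dawley rats (250−400 g) dosed intratracheally with micronized dry powder blended with coarse lactose, delivered by insufflator under isoflurane anaesthesia. Blood collected in heparinized tubes and spun at 1200g for 15 min. Lung sampled at 0.25, 1, 2, 4, 8, 16 and 24 h, n = 3 per time point.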

Lung [3] = test: Tlast in Sprague-Dawley rat lung at 1 umol/kg, it administered as micronized powder measured up to 24 hrs post dose by electrospray LC-MS analysis; type: ADME, tissue-based; details: in vivo, inhaled_or_intranasal; in short: as §1
Lung [4] = test: AUClast in Sprague-Dawley rat lung at 1 umol/kg, it administered as micronized powder measured up to 24 hrs post dose by electrospray LC-MS analysis; type: ADME, tissue-based; details: in vivo, inhaled_or_intranasal; in short: as §1
Plasma = test: Cmax in Sprague-Dawley rat plasma at 1 umol/kg, it administered as micronized powder measured up to 24 hrs post dose by electrospray LC-MS analysis; type: ADME, cell-free; set-up: dose 1 umol/kg; details: inhaled_or_intranasal; in short: as §1
[5] = Ratio of drug uptake in Sprague-Dawley rat lung to plasma at 1 umol/kg, it administered as micronized powder measured up to 8 hrs post dose by electrospray LC-MS analysis; type: ADME; details: other tissue, inhaled_or_intranasal
[6] = Inhibition of bovine retina PDE6 expressed insect sf9 cells by radiometric assay; set-up: species or system Bos taurus
[7] = biological target: High affinity cGMP-specific 3',5'-cyclic phosphodiesterase 9A (Homo sapiens, UniProt O76083); test: Inhibition of human recombinant PDE9A2 expressed insect sf9 cells by radiometric assay
In short: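 Human recombinant PDEs expressed in Sf9 cells, except PDE6 purified from bovine retina. Radiometric two-step method, modified from Thompson and Appleman. Five concentrations in duplicate, starting at 30 μM with 1:10 serial dilution, 1% final DMSO.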

[8] = biological target: Voltage-gated inwardly rectifying potassium channel KCNH2 (Homo sapiens, UniProt Q12809); test: Inhibition of human ERG at 1 uM
Cytochrome P450 3A4 = Cytochrome P450 3A4 (Homo sapiens, UniProt P08684); test: Binding affinity to human liver microsomes CYP3A4 at 1 uM; type: ADME
In short: (§2)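 Off-target screening panel of about 400 receptors, enzymes and ion channels, run at 1 μM. Result expressed as % binding.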

[9] = biological target: T1, Sterol O-acyltransferase 1 (Rattus norvegicus) (UniProt O70536); test: Binding affinity to rat hepatic Acyl CoA-cholesterol acyltransferase at 1 uM; in short: as §2
T1 sequence (whole entry): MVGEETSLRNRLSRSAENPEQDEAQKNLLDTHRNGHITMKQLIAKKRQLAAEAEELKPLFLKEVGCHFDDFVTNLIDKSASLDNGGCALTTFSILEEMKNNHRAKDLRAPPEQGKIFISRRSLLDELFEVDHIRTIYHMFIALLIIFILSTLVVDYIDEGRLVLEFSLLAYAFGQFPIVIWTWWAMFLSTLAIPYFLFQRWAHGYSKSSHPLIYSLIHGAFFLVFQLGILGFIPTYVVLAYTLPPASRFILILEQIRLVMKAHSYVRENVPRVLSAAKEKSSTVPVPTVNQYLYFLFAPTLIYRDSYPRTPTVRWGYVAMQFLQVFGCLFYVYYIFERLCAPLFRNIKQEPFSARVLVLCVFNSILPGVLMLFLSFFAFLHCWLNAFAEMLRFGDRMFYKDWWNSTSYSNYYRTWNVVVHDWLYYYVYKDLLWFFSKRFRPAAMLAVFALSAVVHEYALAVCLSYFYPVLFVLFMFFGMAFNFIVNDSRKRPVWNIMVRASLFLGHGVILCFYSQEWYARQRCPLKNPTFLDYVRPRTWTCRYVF

[10] = biological target: T2, Amine oxidase [flavin-containing] A (Homo sapiens, UniProt P21397); test: Binding affinity to human monoamine oxidase A at 1 uM; in short: as §2
T2 sequence (P21397 whole entry): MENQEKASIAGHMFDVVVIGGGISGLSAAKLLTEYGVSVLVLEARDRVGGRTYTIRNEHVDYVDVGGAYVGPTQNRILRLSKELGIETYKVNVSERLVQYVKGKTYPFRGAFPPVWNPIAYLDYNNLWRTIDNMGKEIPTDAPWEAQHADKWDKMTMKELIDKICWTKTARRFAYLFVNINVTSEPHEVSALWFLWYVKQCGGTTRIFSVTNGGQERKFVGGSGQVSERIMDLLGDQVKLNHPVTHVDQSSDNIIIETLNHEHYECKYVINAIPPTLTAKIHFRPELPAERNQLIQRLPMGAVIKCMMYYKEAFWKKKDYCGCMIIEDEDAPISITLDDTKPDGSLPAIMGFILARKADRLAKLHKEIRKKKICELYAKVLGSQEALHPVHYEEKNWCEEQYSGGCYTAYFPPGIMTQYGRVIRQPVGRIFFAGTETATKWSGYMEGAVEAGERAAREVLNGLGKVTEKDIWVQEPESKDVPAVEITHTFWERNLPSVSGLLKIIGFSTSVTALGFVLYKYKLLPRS

Rattus norvegicus [11] = test: (§3) Anti-inflammatory activity in OVA-induced airway inflammation Brown Norway rat model assessed inhibition of eosinophils recruitment in bronchoalveolar lavage fluid at 0.1 umol/kg administered intratracheally as powder formulation 2 hrs before aerosolized OVA challenge measured at 24 hrs post aerosolized OVA challenge; type: functional; details: inhaled or nasal
In short: (§4)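 Male Brown Norway rats sensitized i.p. with OVA (1 mg/rat) plus Al(OH)3 (100 mg/rat) in saline on 3 consecutive days. Challenged 2–3 weeks later with nose-only 1% OVA aerosol for 30 min. Lactose-blended dry powder (10 mg/kg total powder) insufflated intratracheally; dose taken from needle weight difference. BAL with 3 × 4 mL HBSS/EDTA/HEPES at 24 h; total and differential counts by automated counter. ED50 from fitted dose–response curve.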

Rattus norvegicus [12] = test: as §3, with “inflammatory cell infiltration” for “eosinophils recruitment”, “1” for “0.1”; type: functional; in short: as §4
Cytochrome P450 2C19 = Cytochrome P450 2C19 (Homo sapiens, UniProt P33261); test: Binding affinity to human liver microsomes CYP2C19 at 1 uM; type: ADME; in short: as §2
Rattus norvegicus [13] = organism: Rattus norvegicus; test: Binding affinity to rat imidazoline I2 receptor; in short: as §2

Sequence of High affinity cGMP-specific 3',5'-cyclic phosphodiesterase 9A (O76083 whole entry): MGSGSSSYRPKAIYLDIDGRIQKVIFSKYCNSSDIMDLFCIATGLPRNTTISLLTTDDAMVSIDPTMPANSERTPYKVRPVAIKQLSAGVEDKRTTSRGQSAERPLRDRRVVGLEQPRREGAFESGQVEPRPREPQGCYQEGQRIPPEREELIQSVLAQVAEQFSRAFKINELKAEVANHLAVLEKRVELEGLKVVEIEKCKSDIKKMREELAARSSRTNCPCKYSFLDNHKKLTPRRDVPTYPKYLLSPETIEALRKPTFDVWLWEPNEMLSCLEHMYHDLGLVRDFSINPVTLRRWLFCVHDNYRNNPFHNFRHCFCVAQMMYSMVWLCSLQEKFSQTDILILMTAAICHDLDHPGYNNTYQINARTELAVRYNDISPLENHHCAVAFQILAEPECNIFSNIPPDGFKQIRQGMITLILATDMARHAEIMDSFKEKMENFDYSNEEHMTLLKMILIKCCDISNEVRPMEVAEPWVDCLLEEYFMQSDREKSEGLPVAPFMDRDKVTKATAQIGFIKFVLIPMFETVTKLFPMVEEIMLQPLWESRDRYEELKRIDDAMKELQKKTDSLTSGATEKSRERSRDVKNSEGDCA
Sequence of Voltage-gated inwardly rectifying potassium channel KCNH2 (Q12809 whole entry): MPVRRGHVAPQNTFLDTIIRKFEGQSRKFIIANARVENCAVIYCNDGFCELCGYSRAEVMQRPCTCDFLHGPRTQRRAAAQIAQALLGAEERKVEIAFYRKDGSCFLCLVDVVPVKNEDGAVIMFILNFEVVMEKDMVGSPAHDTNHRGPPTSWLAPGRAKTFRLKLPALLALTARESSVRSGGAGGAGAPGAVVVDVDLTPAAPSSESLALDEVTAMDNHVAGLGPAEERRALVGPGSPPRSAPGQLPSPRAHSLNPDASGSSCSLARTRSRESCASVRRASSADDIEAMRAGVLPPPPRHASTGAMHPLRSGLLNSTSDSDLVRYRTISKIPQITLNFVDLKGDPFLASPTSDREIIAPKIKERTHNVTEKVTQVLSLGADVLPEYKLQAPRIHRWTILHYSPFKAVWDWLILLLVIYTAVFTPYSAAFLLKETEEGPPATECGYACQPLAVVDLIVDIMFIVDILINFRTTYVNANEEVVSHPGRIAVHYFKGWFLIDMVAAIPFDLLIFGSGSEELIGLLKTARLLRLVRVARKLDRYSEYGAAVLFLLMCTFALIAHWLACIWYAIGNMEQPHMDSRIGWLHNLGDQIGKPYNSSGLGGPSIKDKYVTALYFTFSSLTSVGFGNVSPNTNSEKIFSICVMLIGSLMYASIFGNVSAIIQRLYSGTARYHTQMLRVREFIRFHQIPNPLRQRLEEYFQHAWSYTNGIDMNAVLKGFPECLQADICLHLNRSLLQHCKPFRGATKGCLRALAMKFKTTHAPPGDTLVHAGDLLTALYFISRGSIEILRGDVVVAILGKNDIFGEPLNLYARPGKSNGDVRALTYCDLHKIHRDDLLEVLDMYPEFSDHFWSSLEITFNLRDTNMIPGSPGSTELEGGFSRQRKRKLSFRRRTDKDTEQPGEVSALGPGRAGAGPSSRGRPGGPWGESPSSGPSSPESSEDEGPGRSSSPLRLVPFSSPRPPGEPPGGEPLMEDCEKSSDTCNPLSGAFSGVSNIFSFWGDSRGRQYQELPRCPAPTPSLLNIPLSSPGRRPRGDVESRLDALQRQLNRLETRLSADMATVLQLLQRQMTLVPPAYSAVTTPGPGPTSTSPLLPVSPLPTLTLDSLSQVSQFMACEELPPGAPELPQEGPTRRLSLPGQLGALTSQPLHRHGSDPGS
Sequence of Cytochrome P450 3A4 (P08684 whole entry): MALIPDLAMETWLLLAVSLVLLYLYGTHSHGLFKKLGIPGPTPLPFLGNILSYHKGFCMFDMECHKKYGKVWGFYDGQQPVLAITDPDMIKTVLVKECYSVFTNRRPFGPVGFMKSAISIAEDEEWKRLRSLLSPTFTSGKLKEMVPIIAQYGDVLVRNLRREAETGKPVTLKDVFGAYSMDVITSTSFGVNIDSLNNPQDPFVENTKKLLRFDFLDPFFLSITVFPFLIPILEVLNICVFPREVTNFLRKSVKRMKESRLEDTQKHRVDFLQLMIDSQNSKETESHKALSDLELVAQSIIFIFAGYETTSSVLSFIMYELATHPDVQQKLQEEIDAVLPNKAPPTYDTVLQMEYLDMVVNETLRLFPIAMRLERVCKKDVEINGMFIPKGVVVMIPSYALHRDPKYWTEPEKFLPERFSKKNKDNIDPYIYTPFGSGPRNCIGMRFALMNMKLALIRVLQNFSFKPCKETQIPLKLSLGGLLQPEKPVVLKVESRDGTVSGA
Sequence of Cytochrome P450 2C19 (P33261 whole entry): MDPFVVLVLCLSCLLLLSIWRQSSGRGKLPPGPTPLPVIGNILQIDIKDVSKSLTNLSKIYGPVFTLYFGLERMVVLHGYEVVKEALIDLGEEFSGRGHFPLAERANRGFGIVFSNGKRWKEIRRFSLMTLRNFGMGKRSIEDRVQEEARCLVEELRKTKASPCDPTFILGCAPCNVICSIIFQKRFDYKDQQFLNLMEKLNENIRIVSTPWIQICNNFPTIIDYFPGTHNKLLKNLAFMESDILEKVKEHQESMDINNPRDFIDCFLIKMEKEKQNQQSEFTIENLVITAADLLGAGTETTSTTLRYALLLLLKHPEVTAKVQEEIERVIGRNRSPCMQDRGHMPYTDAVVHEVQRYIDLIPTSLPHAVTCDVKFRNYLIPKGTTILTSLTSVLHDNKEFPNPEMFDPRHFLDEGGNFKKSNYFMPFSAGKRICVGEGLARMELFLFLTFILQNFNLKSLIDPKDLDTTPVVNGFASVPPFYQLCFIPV

Drug metabolism [1] | Cmax (Lung [2]) | Tlast (Lung [3]) | AUClast (Lung [4]) | Cmax (Plasma) | Ratio [5] | pIC50 [7] | Activity (Cytochrome P450 3A4) | Activity [9] | Activity [10] | Activity (Cytochrome P450 2C19) | Activity (Rattus norvegicus [13]) | Structure (SMILES) | pIC50 [6] | inhibition (INH) [8] | inhibition in vivo at 0.1 µmol/kg (Rattus norvegicus [11]) | inhibition (Rattus norvegicus [12])
Metabolite_Notdetected | 16.24 nmol/g | 24 h | 49.65 nmol·h/g | 20.65 pmol/g | 2261 | < 4.52 | 73% | 50% | 76% | – | – | CN(C)C(=O)c1cccc(S(=O)(=O)N2CCC[C@H]2C(=O)O[C@@H](Cc2c(Cl)c[n+]([O-])cc2Cl)c2ccc(OC(F)F)c(OCC3CC3)c2)c1 (relative stereo) | < 4.52 | Not Active | – | –
– | 16.06 nmol/g | 24 h | 65.27 nmol·h/g | 9.8 pmol/g | 5152 | < 4.52 | 84% | – | 94% | 69% | 60% | CN(C)C(=O)c1cccc(S(=O)(=O)N2CCS[C@H]2C(=O)O[C@@H](Cc2c(Cl)c[n+]([O-])cc2Cl)c2ccc(OC(F)F)c(OCC3CC3)c2)c1 | 5.24 | Not Active | 50% | Active
